# Assay results collected from several papers.
# Observed: microbial growth
Compound,organism,assay,system,setting,MIC
O=C1NC(=S)N/C1=C\c1c2ccccc2c(-c2ccc(N(c3ccccc3)c3ccccc3)cc2)c2ccccc12,Streptococcus pyogenes,broth dilution,ATCC19615,,> 1000 µg/mL
CCCCCCC/C=C/C(=O)N1C(=O)/C(=C(\O)c2ccc(OCOCCOC)cc2)C(=O)C1CC(C)C (stereo not drawn),Stenotrophomonas maltophilia,,ATCC13637,,200 µg/mL
CCc1cc(Nc2cc(=O)n(CCCCO)c(=O)[nH]2)ccc1C,Bifidobacterium,agar dilution,,48 h,> 32 µg/mL
O=C1NC(=S)S/C1=C\c1ccc(-c2ccc(N(c3ccccc3)c3ccccc3)cc2)c2ccccc12,Streptococcus pyogenes,broth dilution,ATCC19615,,1000 µg/mL
CCCCCCC/C=C/C(=O)N1C(=O)/C(=C(\O)C2CCNCC2)C(=O)C1CC(C)C (stereo not drawn),Stenotrophomonas maltophilia,,ATCC13637,,25 µg/mL
C/C(=C\c1ccc(C#N)cc1)C(=O)Nc1ccc(C(=O)N[C@@H](CC(N)=O)C(=O)Nc2ccc(C(=O)Nc3ccc(C(=O)Nc4ccc(C(=O)O)cc4)c(O)c3OC(C)C)cc2)cc1,Klebsiella aerogenes,,DSM30053,,0.25 µg/mL
CCCCCCC/C=C/C(=O)N1C(=O)/C(=C(/C)O)C(=O)C1CCCCN (stereo not drawn),Stenotrophomonas maltophilia,,ATCC13637,,> 200 µg/mL
O=C(Nc1ccc2c(c1)OC(F)(F)O2)Nc1ccc(Cl)c(C(F)(F)F)c1,Klebsiella aerogenes,,DSM30053,,> 100 µM
Cc1ncc([N+](=O)[O-])n1CCO,Bifidobacterium,agar dilution,,48 h,> 16 µg/mL
O=C1NC(=S)S/C1=C\c1c2ccccc2c(-c2ccc(N(c3ccccc3)c3ccccc3)cc2)c2ccccc12,Streptococcus pyogenes,broth dilution,ATCC19615,,> 1000 µg/mL
CO[C@@H](C(N)=O)[C@H](NC(=O)c1ccc(NC(=O)c2ccc(C#N)cc2)cc1)C(=O)Nc1ccc(C(=O)Nc2ccc(C(=O)Nc3ccc(C(=O)O)cc3)c(O)c2OC(C)C)cc1,Klebsiella aerogenes,,DSM30053,,2 µg/mL
CN[C@H](CC(C)C)C(=O)N[C@H]1C(=O)N[C@@H](CC(N)=O)C(=O)N[C@H]2C(=O)N[C@H]3C(=O)N[C@H](C(=O)N[C@H](C(=O)O)c4cc(O)cc(O)c4-c4cc3ccc4O)[C@H](O)c3ccc(c(Cl)c3)Oc3cc2cc(c3O[C@@H]2O[C@H](CO)[C@@H](O)[C@H](O)[C@H]2O[C@H]2C[C@](C)(N)[C@H](O)[C@H](C)O2)Oc2ccc(cc2Cl)[C@H]1O,Streptococcus mutans,broth dilution,ATCC25175,,0.98 µg/mL
CCCCCCC/C=C/C(=O)N1C(=O)/C(=C(\O)CCCC)C(=O)C1CC(C)C (stereo not drawn),Stenotrophomonas maltophilia,,ATCC13637,,> 200 µg/mL
O=C1NC(=S)S/C1=C\c1ccc(-c2ccc(N(c3ccccc3)c3ccccc3)cc2)cc1,Streptococcus pyogenes,broth dilution,ATCC19615,,1000 µg/mL
CCCCCCC/C=C/C(=O)N1C(=O)/C(=C(\O)c2ccncc2)C(=O)C1CC(C)C (stereo not drawn),Stenotrophomonas maltophilia,,ATCC13637,,200 µg/mL
